ChEMBL document CHEMBL1153740, “Quassinoids from Eurycoma longifolia” (J Nat Prod, 2009)

System: HT-1080
Test: Cytotoxicity against human HT1080 cells after 72 hrs by MTT assay
Type: functional, cell-based
Conditions: HT-1080, 72 h
Outline: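 HT-1080 human fibrosarcoma cells, harvested in exponential growth, seeded at 2 × 10^3 cells/well and left 24 h at 37 °C in humidified 5% CO2 to attach. Exposed to varying concentrations of test compounds in medium for 72 h. MTT (0.5 mg/mL) added for 2 h, formazan extracted with DMSO, absorbance read at 550 nm. Viability and IC50 taken from means of three wells.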

SMILES	IC50 [µM]
COc1cccc2c1C(=O)c1c(O)c3c(c(O)c1C2=O)C[C@@](O)(C(=O)CO)C[C@@H]3O[C@H]1C[C@H](N)[C@H](O)[C@H](C)O1 [DOXORUBICIN]	0.53
CC1=CC(=O)O[C@@H]1[C@@]1(C)C[C@H]2OC(=O)[C@H](O)[C@@]3(O)[C@@H](C)[C@@H](O)[C@@]4(O)OC[C@]23[C@@H]14	> 100
CC1=CC(=O)[C@@H](O)[C@@]2(C)[C@H]1[C@@H](O)[C@H]1OC(=O)[C@H](O)[C@@]3(O)[C@@H](C)[C@@H](O)[C@H](O)[C@H]2[C@@]13C	90
C[C@H]1[C@H]2OC(=O)[C@@H]1[C@]1(C)C(=O)C=C3[C@H](C)C[C@H](O)[C@@H](O)[C@]3(C)[C@H]1[C@H]2O [EURYCOMALIDE A]	90
CC1=C[C@H](O)[C@@H](O)[C@@]2(C)C1=CC(=O)[C@]1(C)[C@@H]2[C@@H](O)[C@@H]2OC(=O)[C@H]1[C@H]2C [EURYCOMALIDE B]	39
CC1=CC(=O)[C@@H](O)[C@@]2(C)C1=CC(=O)[C@]1(C)[C@@H]2[C@@H](O)[C@@H]2OC(=O)[C@H]1[C@H]2C	5.3
C=C1C[C@H](O)[C@@H](O)[C@@]2(C)[C@H]1CC(=O)[C@@]1(C)[C@H]3C(=O)O[C@H]([C@@H]3C)[C@H](O)[C@@H]12	45
CC1=CC(=O)[C@@H](O)[C@]2(C)[C@H]3[C@@H](O)[C@@H]4OC(=O)[C@@H]([C@H]4C)[C@]3(C)[C@H](O)C[C@@H]12	6.2
O=c1[nH]cc(F)c(=O)[nH]1 [FLUOROURACIL]	5.2
CC1=CC(=O)[C@@H](O)[C@@]2(C)[C@H]1[C@@H](O)C(=O)[C@@]1(C)[C@H]3C(=O)O[C@H]([C@@H]3C)[C@H](O)[C@@H]12	5
CC(=O)O[C@@H]1[C@H](C)[C@]2(O)[C@@H](OC(C)=O)C(=O)O[C@@H]3C[C@H]4C(C)=CC(=O)[C@@H](O)[C@]4(C)[C@H]4[C@]1(O)OC[C@]432	> 100
CC1=CC(=O)[C@@]2(C)C1=CC(=O)[C@]1(C)[C@@H]2[C@@H](O)[C@@H]2OC(=O)[C@H]1[C@H]2C [LAURYCOLACTONE B]	> 100
CC1=CC(=O)[C@@H](O)[C@]2(C)[C@H]3[C@@H](O)[C@@H]4OC(=O)[C@@H]([C@H]4C)[C@]3(C)C(=O)C[C@@]12O	8.8
CC1=C[C@H](O)[C@@H](O)[C@@]2(C)[C@H]1[C@@H](O)C(=O)[C@@]1(C)[C@H]3C(=O)O[C@H]([C@@H]3C)[C@H](O)[C@@H]12	65
CC1=C[C@H](O)[C@@H](O)[C@@]2(C)[C@H]1CC(=O)[C@@]1(C)[C@H]3C(=O)O[C@H]([C@@H]3C)[C@H](O)[C@@H]12 [EURYCOLACTONE E]	7.3
CC1=CC(=O)[C@@H](O)[C@]2(C)[C@H]3[C@]4(O)OC[C@@]35[C@@H](C[C@@H]12)OC(=O)[C@H](O)[C@]5(O)[C@@H](C)[C@H]4O	90
CC1=CC(=O)[C@@H](O)[C@@]2(C)[C@H]1CC(=O)[C@@]1(C)[C@H]3C(=O)O[C@H]([C@@H]3C)[C@H](O)[C@@H]12 [EURYCOMALACTONE]	0.98
CC1=CC(=O)[C@]2(C)[C@H]3[C@@H](O)[C@@H]4OC(=O)[C@@H]([C@H]4C)[C@]3(C)C(=O)C[C@@H]12 [LAURYCOLACTONE A]	> 100
CC1=CC(=O)[C@@H](O)[C@]2(C)[C@H]3[C@@H](O)[C@H](O)[C@H](C)[C@]4(O)[C@@H](O)C(=O)O[C@H](C[C@@H]12)[C@]34C	1.1
C[C@H]1[C@H]2OC(=O)[C@@H]1[C@]1(C)C(=O)C=C3C4(C)OC4C(=O)[C@@H](O)[C@]3(C)[C@H]1[C@H]2O (stereo partly drawn)	> 100
CC1=CC(=O)[C@@H](O)[C@@]2(C)[C@H]1[C@@H](O)[C@H]1OC(=O)C3[C@@H](C)[C@H](O)[C@H](O)[C@H]2[C@]31C (stereo partly drawn) [LONGILACTONE]	19
CC1=C2C(=O)[C@H](O)[C@]3(C)[C@H]([C@@H](O)[C@@H]4OC(=O)[C@H]3[C@H]4C)[C@@]2(C)[C@H](O)[C@@H](O)C1	> 100
C[C@H]1[C@H]2OC(=O)[C@@H]1[C@]1(C)C(=O)C=C3[C@@](C)([C@H]1[C@H]2O)[C@H](O)[C@@H](O)[C@H]1O[C@@]31C	> 100
